We go through two molecules from paper PMC6044853 (ACS Omega, 2017).

The term MIC denotes the smallest concentration in the dilution series that meets the test's criterion for growth inhibition. Broadly, the inhibition is the relative decrease from the control value, in per cent.

In one series the test system is USA300 #2690. Briefly: MIC, clinical isolate strain 9. Type of series: cell-based. The following applies: Staphylococcus aureus, USA300, read-out: MIC strain 9. The essentials:
(§1)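 Broth microdilution per CLSI guidelines. MIC is the lowest concentration preventing visible bacterial growth. MIC is reported in μg/mL, with S. aureus values also converted to μM.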

For a further series, the system named is S. aureus ATCC 43300. Description: MIC, clinical isolate strain 5. The series is classed as cell-based. The settings on record: Staphylococcus aureus, ATCC43300, read-out: MIC strain 5. The essentials:
as §1

The next series concerns G. mellonella larvae. Description: Toxicity in G. mellonella larvae. Type of series: in vivo, Galleria mellonella. The settings on record: 50 and 100 mg/kg in 50% PEG in saline, injected, 48 h. The essentials:
(§2)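 G. mellonella model: groups of 10 last-instar larvae weighing 200–300 mg, held at 37 °C. Test compound is dissolved in 50% PEG in saline (0 [vehicle], 50, 100 mg/kg) and injected into the last left proleg with a Hamilton syringe. Mortality is scored every 12 h for 48 h. Survival is analysed by log rank and χ² test (1 degree of freedom), with three independent experiments.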

The test system of series [1] is S. aureus strain ATCC 29213. Description: MIC, broth microdilution. The series is classed as cell-based, Staphylococcus aureus. The settings on record: S. aureus 29213; Table 1. The essentials: as §1
Background: In broth dilution the organism is exposed to a series of concentrations in liquid medium.

In another series the test system is USA300 #757. Briefly: MIC, clinical isolate strain 7. The series is classed as cell-based. The following applies: Staphylococcus aureus, USA300, read-out: MIC strain 7. The method, boiled down:
as §1

Another series has as its system S. aureus ATCC 29247. Description: MIC, clinical isolate strain 1. Type of series: cell-based. The following applies: Staphylococcus aureus, ATCC29247, read-out: MIC strain 1. The essentials:
as §1

For series [2], the target named is T1, S. aureus FtsZ (Staphylococcus aureus, UniProt P0A031).
T1 sequence (P0A031 1-390): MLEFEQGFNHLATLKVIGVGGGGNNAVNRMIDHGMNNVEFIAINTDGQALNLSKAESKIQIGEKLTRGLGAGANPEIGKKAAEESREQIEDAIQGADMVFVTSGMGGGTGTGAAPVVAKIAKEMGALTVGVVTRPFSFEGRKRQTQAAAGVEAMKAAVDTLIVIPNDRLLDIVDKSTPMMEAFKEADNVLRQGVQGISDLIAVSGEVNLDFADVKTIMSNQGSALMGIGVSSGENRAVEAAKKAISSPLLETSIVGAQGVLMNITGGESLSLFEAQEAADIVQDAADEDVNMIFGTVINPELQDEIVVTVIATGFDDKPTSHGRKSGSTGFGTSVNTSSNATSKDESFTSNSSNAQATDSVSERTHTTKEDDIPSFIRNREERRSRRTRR
Briefly: GTPase hydrolysis activity assay. Type of series: biochemical. The following applies: read-out: inhibition of GTPase hydrolysis activity.

Series [3] has as its system B. subtilis 168. Briefly: MIC, B. subtilis 168. The following applies: Bacillus subtilis, 168, read-out: MIC B. subtilis 168. Type of series: cell-based.
The subject of series [4] is green fluorescent protein-tagged FtsZ in B. subtilis 168. Briefly: Z-ring visualization of B. subtilis 168. The series is classed as cell-based, Bacillus subtilis. The essentials:
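B. subtilis 168 expressing functional GFP-tagged FtsZ is treated with compound or DMSO. Z-ring formation is imaged by fluorescence microscopy alongside matching phase-contrast images.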

For series [5], the system named is G. mellonella larvae infected with MRSA ATCC 43300. Description: Antimicrobial efficacy in G. mellonella model of infection. Type of series: in vivo, Galleria mellonella. The settings on record: 2.5 × 10^6 CFU/larva MRSA ATCC 43300. The method, boiled down:
as §2

Series [6] in a line: Solubility in aqueous medium. The following applies: precipitation in aqueous medium at >80 μM. The series is classed as physicochemical.
A further series deals with USA300 #1799. Description: MIC, clinical isolate strain 8. Type of series: cell-based. The settings on record: Staphylococcus aureus, USA300, read-out: MIC strain 8. The method, boiled down: as §1
Series [7] concerns B. subtilis 168. Description: Bacterial morphology of B. subtilis 168. Type of series: cell-based, Bacillus subtilis. The following applies: sublethal concentration; DMSO-treated cells < 5 μm.
The target in series [8] is T1, S. aureus FtsZ. Description: STD NMR study. The series is classed as binding. The essentials:
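Saturation transfer difference NMR with purified S. aureus FtsZ at 600 MHz and 298 K. For group epitope mapping, each proton's STD signal is integrated relative to the strongest STD signal, set to 100%.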

In series [9] the test system is E. coli strain ATCC 25922. Description: MIC, broth microdilution. Type of series: cell-based. The settings on record: Escherichia coli, ATCC25922, read-out: MIC E. coli. The method, boiled down: as §1
Series [10] deals with T1, S. aureus FtsZ. Briefly: Light scattering assay of FtsZ polymerization. Type of series: biochemical. The settings on record: 30 μM compound, vs 1% DMSO vehicle.
The subject of a further series is USA300 #417. Briefly: MIC, clinical isolate strain 6. The series is classed as cell-based. The following applies: Staphylococcus aureus, USA300, read-out: MIC strain 6. The method, boiled down: as §1

Converted amounts (≈) assume the structure as drawn.

On to `CCC(CC)c1cc(CCN2CCCN(Cc3ccc(C(F)(F)F)cc3)CC2)nc(-c2ccncc2)n1` [14av_amine16, 1-(2-(6-(Pentan-3-yl)-2-(pyridin-4-yl)pyrimidin-4-yl)ethyl)-4-(4-(trifluoromethyl)benzyl)-1,4-diazepane], for which the MIC turned out to be 6 µg/mL (≈ 11.7 µM) in the series with USA300 #2690; 6 µg/mL (≈ 11.7 µM) in the series on S. aureus ATCC 43300; 6 µg/mL (≈ 11.7 µM) in the series on USA300 #757; 4 µg/mL (≈ 7.82 µM) in the series with S. aureus ATCC 29247; 12 µM (≈ 6.14 µg/mL) with B. subtilis 168 [3]; 6 µg/mL (≈ 11.7 µM) in the series with USA300 #1799. The MIC in series [9] was greater than 64 µg/mL; in the series on USA300 #417, 6 µg/mL (≈ 11.7 µM). The “toxicity to G. mellonella larvae (survival)” value in the series with G. mellonella larvae is reported as “did not kill the G. mellonella larvae”. Besides, the “MIC S. aureus” value in series [1] turned out to be 4 µg/mL (≈ 7.82 µM). In addition, in series [1], the “MIC S. aureus, number in parentheses calculated in μM” value was 8 µM (≈ 4.09 µg/mL). On S. aureus FtsZ [2], the inhibition at 50 µM was roughly 20%. The inhibition at 75 µM at S. aureus FtsZ [2] was roughly 25%. Also, in series [4], the Z-ring localization entry is “obvious mislocalization of the Z-ring”. The “survival time of infected larvae” value in [5] (50 mg/kg) worked out at 36 h. In addition, the “survival rate of infected larvae” value in [5] (100 mg/kg, 48 h) is recorded as 20%. Also, in series [6], the compound solubility entry is listed as “poor compound solubility”. In the series with B. subtilis 168 [7], the average cell length is given as greater than 20 μm. Moreover, the “binding to FtsZ protein by STD NMR” value at S. aureus FtsZ [8] is recorded as “binds to FtsZ protein”. Further, the “inhibition of FtsZ polymerization” value at S. aureus FtsZ [10] was “complete inhibition”.
In the case of `COc1cccc(OC)c1C(=O)N[C@@H]1C(=O)N2[C@@H]1SC(C)(C)[C@@H]2C(=O)O` [methicillin, reference compound], the MIC was greater than 64 µg/mL in the series on S. aureus ATCC 43300, 64 µg/mL (≈ 168 µM) with USA300 #757, 64 µg/mL (≈ 168 µM) in the series with USA300 #1799 and greater than 64 µg/mL in the series with USA300 #417.
